An excerpt weighted towards active compounds, which were near 2.8% of everything screened.
PAFAH1B2 inh: inhibitors of human PAFAH1B2 | P68402 | recombinant PAFAH1B2, FP-rhodamine activity probe, fluorescence polarization | inhibition, % at 3.39 µM | 1.2% of 340,000 active;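 active = inhibition above the mean of all tested compounds plus 3 SD, cut at about 24% in these data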;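 also: 0% = enzyme with DMSO and 100% = wells lacking PAFAH1B2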
PAFAH2 FP inh: PAFAH2 (human) inhibition. Q99487. recombinant PAFAH2, FP-rhodamine activity probe, fluorescence polarization. inhibition, % at 3.39 µM. 0.99% of 340,000 active. AID 492956;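 active = inhibition above the mean over all tested compounds plus 3 SD, cut at about 30% in these data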;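 also: inhibitors block probe labeling of enzyme so polarization drops; 0% = enzyme with DMSO and 100% = wells lacking PAFAH2 protein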
HTRA1 inhibitor: inhibitors of human serine peptidase HTRA1; 0.5% of 340,000 active; AID 504803; recombinant HTRA1, FP-rhodamine activity-based probe, fluorescence polarization; inhibition, % at 5.96 µM; Q92743; in the data active = inhibition above about 36%;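 also: 0% = enzyme with DMSO and 100% = wells lacking enzyme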
Target sequence (Q92743 whole entry, looked up): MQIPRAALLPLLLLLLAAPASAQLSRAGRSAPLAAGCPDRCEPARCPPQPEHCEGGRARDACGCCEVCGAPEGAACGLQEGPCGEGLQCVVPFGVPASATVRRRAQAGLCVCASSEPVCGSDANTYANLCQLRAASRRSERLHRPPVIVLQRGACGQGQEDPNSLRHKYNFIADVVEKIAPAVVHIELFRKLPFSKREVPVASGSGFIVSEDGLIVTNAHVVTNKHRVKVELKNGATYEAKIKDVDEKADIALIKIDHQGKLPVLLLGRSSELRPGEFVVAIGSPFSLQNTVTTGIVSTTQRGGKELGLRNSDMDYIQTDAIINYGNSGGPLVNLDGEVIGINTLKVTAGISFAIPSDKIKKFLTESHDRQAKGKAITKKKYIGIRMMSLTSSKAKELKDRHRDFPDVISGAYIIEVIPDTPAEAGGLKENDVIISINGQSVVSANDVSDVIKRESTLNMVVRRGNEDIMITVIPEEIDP
PAFAH1B3 FP inh: blocks human PAF acetylhydrolase 1B catalytic subunit 3 | recombinant PAFAH1B3, FP-rhodamine probe, fluorescence polarization | AID 492972 | 0.28% of 340,000 active | inhibition, % at 3.39 µM | Q15102;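 active = inhibition above the screen-wide average of all tested compounds plus 3 SD, cut at about 25% in these data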;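 also: 0% = enzyme with DMSO only and 100% = wells lacking PAFAH1B3 protein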
pPAFAH inh: inhibitors of human plasma PAF acetylhydrolase (pPAFAH). Q13093. 1.5% of 330,000 active. recombinant pPAFAH, FP-rhodamine probe fluorescence polarization. inhibition, % at 3.39 µM. AID 463082;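 active = inhibition above the mean inhibition across the screen plus 3 SD, cut at about 25% in these data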;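 also: inhibitors block binding of the rhodamine activity-based probe so polarization drops; 0% = enzyme with DMSO and 100% = wells lacking pPAFAH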
ABHD4 inh: inhibitors of mouse ABHD4; Q8VD66; 0.54% of 370,000 active; AID 720543; purified mABHD4, FP-Rh probe fluorescence polarization; inhibition, % at 8.92 µM;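 active = inhibition exceeding the mean over every tested compound plus 3 SD, cut at about 30% in these data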;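 also: 0% = plate median of compound wells and 100% = S159A mutant with DMSO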
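Test system: mABHD4 protein | Buffer or medium: HEPES pH 7.0 buffer, 150 mM NaCl, 0.01% Pluronic F-127 | Probe or stimulus: FP-Rh fluorescent activity-based probe, added after compound pre-incubation | Timing: Pre-incubation 45 min, probe exposure 60 min, at 25 °C | Technique: Fluorescence polarization, excitation 525 nm, emission 598 nm, BODIPY TMR filters | Repeats: Single well per compound (singlicate)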
* marks the source's active call; other numbers are inactive results; / = not tested or not shown; ! = a repeat was not active.

SMILES | PAFAH1B2 inh | PAFAH2 FP inh | HTRA1 inhibitor | PAFAH1B3 FP inh | pPAFAH inh | ABHD4 inh
CN(Cc1ccccc1F)C(=O)C1C2C=CC3(CN(Cc4ccccc4)C(=O)C13)O2 (stereo not drawn) | / | / | / | / | / | 4
O=C(c1cccc(S(=O)(=O)Nc2ccc(F)cc2)c1)N1CCOCC1 | -2 | 9 | -2 | -3 | 29* | -2
COc1cccc(Nc2nc3ccccc3nc2NS(=O)(=O)c2cccs2)c1 | 11 | 8 | 2 | -1 | 32* | 18
O=C(c1nnc(Cc2ccc(Cl)cc2)o1)N1CCc2ccccc2C1 | 3 | 4 | -6 | -2 | 30* | -1
Cc1csc(NC(=O)c2c(-c3c(F)cccc3Cl)noc2C)n1 | 5 | -3 | 8 | -4 | 33* | -6
Nc1ccc(N2CCCCCC2)cc1 | / | / | / | / | 29* | /
COC(=O)c1cnn(-c2ccc(F)cc2F)c1/C=N/NC(=S)Nc1ccccc1 | / | / | / | / | / | -4
CC(C)c1ccc(C(CC(=O)c2ccc(Cl)cc2)C(=O)O)cc1 (stereo not drawn) | 38* | -14 | -2 | -2 | 5 | -9
CC1CC(C)CN(C(=O)c2cccc3c2-c2ccccc2C3=O)C1 (stereo not drawn) | 28* | 4 | 0 | 7 | 5 | -3
O=C(O)c1ccc(N=Cc2c(O)ccc3oc4c(c23)CCCC4)cc1 | -2 | 7 | 9 | 4 | -1 | -3
CS(=O)(=O)N[C@@H]1C[C@@H]2O[C@@H](CO)CC[C@@H]2O[C@@H]1CCc1ccc(/C=C/c2ccccc2)cc1 | / | / | / | / | / | -6
O=C(Oc1ccc2c(-c3ccccc3)cc(=O)oc2c1)C1CCCCC1 | -2 | -6 | -14 | 3 | 31* | -3
Cc1cc(C)cc(OCC(C)CN2CCC(C(O)(c3ccccc3)c3ccccc3)CC2)c1 (stereo not drawn) | / | / | / | / | / | 13
CC(NC(=O)C1CCCC1)c1ccc(Br)cc1 (stereo not drawn) | 40* | 3 | -9 | 3 | 2 | 0
CCCC(=O)OC12CCCN(C1)/C(=C/c1ccc(OC)cc1)C2 (stereo not drawn) | / | / | / | / | / | 5
O=C(O)c1ccc(C#Cc2cccc(F)c2)cn1 | / | / | / | / | / | 8
CCC[C@@H](CN1CCC[C@H]1CN1C(N)=NC[C@@H]1Cc1ccccc1)N1C[C@@H](Cc2ccccc2)N(CCCC2CCCC2)C1=N | -3 | -7 | 0 | -5 | 4 | /
CC[C@H](CCCc1ccccc1OC)CCS(=O)(=O)N(C)C | / | / | / | / | / | -1
O=C1N/C(=N/NC(=O)c2cccc3ccccc23)S/C1=C\c1ccccc1OCc1ccccc1 | 14 | 10 | 8 | 26* | / | 5
CN1Cc2c(N3CCOCC3)nc3sc(C(=O)c4ccc(Br)cc4)c(N)c3c2CC1(C)C | / | / | / | / | 30* | 15
N#Cc1ccc(/C=C2\CC3(OC(=O)C4CCCC4)CCCN2C3)cc1 (stereo not drawn) | / | / | / | / | / | -1
CC1(OC(=O)CCc2ccccc2)C(=O)C=C2C=C(c3ccsc3)OC=C2C1=O (stereo not drawn) | / | / | / | / | 55* | /
COc1ccc(C=Nc2cccnc2N)cc1 | -2 | 4 | 24 | 7 | 27* | /
CC(C)c1ccc(OCC(=O)NC(C)c2ccccc2)cc1 (stereo not drawn) | 29* | -2 | -5 | 4 | 11 | -7
N#Cc1ccc(/C=C2\CC3(OC(=O)c4ccccc4)CCCN2C3)cc1 (stereo not drawn) | / | / | / | / | / | 4
SMILES | PAFAH1B2 inh | PAFAH2 FP inh | HTRA1 inhibitor | PAFAH1B3 FP inh | pPAFAH inh | ABHD4 inh
O=C(Nc1ccc(N2CCCC2)cc1)c1ccc2ccccc2c1 | 3 | -1 | -3 | 4 | 34* | 9
C[C@H](CO)N1C[C@H](C)[C@@H](CN(C)S(C)(=O)=O)Oc2c(NC(=O)Nc3ccc(C(F)(F)F)cc3)cccc2C1=O | 3 | 6 | -13 | 3 | 9 | -10
Cc1ccc(-c2nc3ccc(C(=O)O)cc3nc2-c2ccc(C)cc2)cc1 | 7 | 1 | -6 | 12 | 8 | -3
C[C@H](CO)N1C[C@H](C)[C@@H](CN(C)S(=O)(=O)c2ccccc2)Oc2c(NC(=O)Nc3ccc(C(F)(F)F)cc3)cccc2C1=O | 26* | -29 | -63 | -11 | 12 | -35
CN=C1S/C(=C/c2cc(C)n(-c3ccc(Cl)cc3F)c2C)C(=O)N1C | / | / | / | / | / | -4
O=C(O)c1ccc(CSc2nnnn2-c2ccc(F)cc2)cc1 | 0 | 6 | -1 | 5 | 2 | -2

Compound activity (PubChem)
